High-throughput results from PubChem.
Runt-SMMHC FRET: inhibitors of human RUNX1 Runt domain binding to CBFb-SMMHC. Q01196+Q13951. Cerulean-Runt/Venus-CBFb-SMMHC FRET ratio 530/480, 1 h. inhibition, % at 20 µM. 0.74% of 220,000 active. AID 1434;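 active = mean inhibition across duplicate retests at 20 µM reaching about 50%, limit read from the data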;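 note: 0% = DMSO wells and 100% = wells with excess untagged CBFb-SMMHC; inhibitors lower the FRET ratio by blocking Runt binding to CBFb-SMMHC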
CaV13 ICDI inh: Disruptors of the CACNA1D IQ motif to Ca2+-dependent inactivation inhibitor domain association, primary screening, Förster resonance energy transfer in intact living … | inhibition, % at 12.3 µM | AID 743397 | HEK cells, CFP/YFP FRET ICDI-IQ, plate reader, 10 min; percent FRET-ratio fall versus neutral wells | 0.098% of 340,000 active;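 active = mean replicate inhibition of at least 30% and at least 1% of replicates passing that level; inconclusive = only one of the two criteria is met; inactive = neither criterion is met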;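 note: 0% = median of the neutral control wells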
Hck Nef HTS: human Hck-Nef kinase inhibition; Recombinant Hck-YEEI plus Nef, Z-Lyte FRET kinase assay; inhibition, % at 20 µM; P08631; AID 463187; 0.68% of 220,000 active;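 active = Hck-Nef kinase inhibition above about 50%, limit read from the data; inactive = inhibition below that limit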;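 note: 0% = DMSO with Hck plus Nef and 100% = Hck alone without Nef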
Target sequence (P08631 whole entry, looked up): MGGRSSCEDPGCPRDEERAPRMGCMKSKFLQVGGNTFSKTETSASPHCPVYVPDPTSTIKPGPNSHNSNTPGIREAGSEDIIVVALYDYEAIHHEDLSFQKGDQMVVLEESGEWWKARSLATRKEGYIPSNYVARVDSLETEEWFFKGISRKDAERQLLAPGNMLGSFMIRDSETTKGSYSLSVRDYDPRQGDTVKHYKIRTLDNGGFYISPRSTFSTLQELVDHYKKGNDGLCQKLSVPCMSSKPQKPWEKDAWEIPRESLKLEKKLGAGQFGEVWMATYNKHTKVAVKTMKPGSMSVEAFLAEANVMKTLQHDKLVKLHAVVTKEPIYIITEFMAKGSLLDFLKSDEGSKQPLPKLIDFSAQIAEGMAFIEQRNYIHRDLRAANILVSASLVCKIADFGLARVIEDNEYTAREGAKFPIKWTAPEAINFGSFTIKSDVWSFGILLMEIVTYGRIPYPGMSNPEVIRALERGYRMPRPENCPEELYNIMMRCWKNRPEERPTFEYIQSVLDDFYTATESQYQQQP
Runt-CBFb FRET: Runt domain-CBFb interaction inhibition; Cerulean-Runt/Venus-CBFb FRET ratio 530/480, 1 h; inhibition, % at 20 µM; AID 1496; Q01196+Q13951; 0.46% of 220,000 active;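 active = inhibition over about 50% at 20 µM in the single-dose screen, limit read from the data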;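 note: 0% = DMSO wells and 100% = excess unlabeled CBFb competitor control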
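Reagent – Venus-CBFb binding partner, 100 nM · Assay system – Cerulean-tagged RUNX1 Runt domain (FRET donor) fusion protein · Input – 100 nM per protein · Incubation – two 1 h room-temperature incubations shielded from light · Measured by – FRET fluorescence · Medium – Tris buffer pH 7.5 with salts and BSA · Benchmarks – unlabeled CBFb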
RanGTP-Impb inh: disruptors of Ran-importin-beta complex formation – biochemical, FRET, CFP-Ran, YFP-importin-beta, homogeneous, primary screen. inhibition, % (concentration not given with the values). cell-free CFP-Ran/YFP-importin-beta FRET ratio. 1.1% of 300,000 active. AID 2216;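 active = more than half of the replicate wells show a fall in the fluorescence ratio signal beyond about 16%, limit read from the data, passing the limit was not always enough; inconclusive = exactly half of the replicate wells pass the set limit; inactive = fewer than half of replicates pass the limit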;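 note: 0% = DMSO wells and 100% = Ran loaded with GDP instead of GTP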
* hit, by the source's call. Most compounds without a hit are left out; they make up all but 1.5% or so of the library.

For CCN(C[C@H]1N[C@@](Cc2ccccc2)(C(=O)OC)[C@H]2C(=O)N(Cc3ccccc3)C(=O)[C@@H]12)S(=O)(=O)c1ccc(F)cc1 the results were CaV13 ICDI inh -10.
`CCNC(=O)NC(=O)CSc1ccc(S(=O)(=O)N2CCCCC2)cn1` gave CaV13 ICDI inh -2.
CN(C)c1ccc(NC(=O)N2CCOCC2)cc1 was read as Runt-SMMHC FRET 7, CaV13 ICDI inh -5, Hck Nef HTS 7, Runt-CBFb FRET 2 and RanGTP-Impb inh 7.
`O=c1[nH]c(C(Cl)Cl)nc2sc3c(c12)CCN(Cc1ccccc1)C3` gave CaV13 ICDI inh -1, Hck Nef HTS -30, Runt-CBFb FRET 54* and RanGTP-Impb inh 37*.
`Cn1c(=O)n(Cc2ccccc2)c(=O)c2c1nc1n2CCCN1C1CCCCC1` gave CaV13 ICDI inh 7 and RanGTP-Impb inh 1.
c1ccc(CNc2c3ccccc3nc3ccccc23)cc1 was read as CaV13 ICDI inh 0 and RanGTP-Impb inh 91*.
For CC1CCc2nc3ccc(S(=O)(=O)N4CCC(C(=O)NCc5ccccc5Cl)CC4)cc3c(C(=O)O)c2C1 (stereo unspecified) the results were CaV13 ICDI inh -3 and RanGTP-Impb inh 22*.
For Cc1cccn2c(=O)c(C=C(C#N)C#N)c(N3CCN(c4ccccc4)CC3)nc12 the results were CaV13 ICDI inh -18 and RanGTP-Impb inh 25*.
Screening Cc1ccc(S(=O)(=O)c2cc(C#N)c(=O)[nH]c2N)cc1 returned Runt-SMMHC FRET 107*, CaV13 ICDI inh -4, Hck Nef HTS 2, Runt-CBFb FRET 19 and RanGTP-Impb inh -2.
Screening N=c1c(C(=O)NCc2ccc3c(c2)OCO3)cc2c(=O)n3ccccc3nc2n1Cc1cccnc1 returned Runt-SMMHC FRET 144*, Hck Nef HTS 10, Runt-CBFb FRET 95* and RanGTP-Impb inh 63*.
`C/C(O)=c1/ccc2cccc3nc(C)nc1c23` gave CaV13 ICDI inh 1, Hck Nef HTS -1, Runt-CBFb FRET -13 and RanGTP-Impb inh 54*.
`COc1ccc(NC(=O)c2cccc(N3C(=O)C4C5C=CC(C5)C4C3=O)c2)c(OC)c1` (stereo unspecified) gave CaV13 ICDI inh -14 and RanGTP-Impb inh 3.
For CCCN(C(=O)COC(=O)c1nc2nccc(C)n2n1)C1CCS(=O)(=O)C1 (stereo unspecified) the results were CaV13 ICDI inh -6.
For Cc1ccccc1N1CC(=O)N(c2ccccc2C)CC1=O the results were Runt-SMMHC FRET -1, CaV13 ICDI inh -3, Hck Nef HTS -16, Runt-CBFb FRET -2 and RanGTP-Impb inh -2.
`Cc1ccc2[nH]c(C(F)(F)F)cc(=O)c2c1` gave Runt-SMMHC FRET -1, CaV13 ICDI inh -12, Hck Nef HTS -2, Runt-CBFb FRET 0 and RanGTP-Impb inh 5.
`O=C(Cn1c(O)c(/C=C2\C=Nc3ccccc32)sc1=O)N1CCOCC1` gave Runt-SMMHC FRET 13, CaV13 ICDI inh 2, Hck Nef HTS 9, Runt-CBFb FRET 8 and RanGTP-Impb inh 8.
For Cc1ccc2c(n1)sc1c(-c3ccccc3)c(C#N)c(N)nc12 the results were Runt-SMMHC FRET 100*, CaV13 ICDI inh -3, Hck Nef HTS 9, Runt-CBFb FRET 18 and RanGTP-Impb inh 56*.
CCOC(=O)[C@@H]1[C@H]2COc3ccc(Br)cc3[C@H]2N2C(=O)N(c3cccc(F)c3)C(=O)[C@]12C was read as CaV13 ICDI inh -5 and RanGTP-Impb inh -2.
`Cc1nc2c(sc3nc(N4CCOCC4)c4c(c32)CC(C)(C)OC4)c(-c2ccccc2)c1C(=O)O` gave Runt-SMMHC FRET 82, CaV13 ICDI inh -5, Hck Nef HTS -72, Runt-CBFb FRET 14 and RanGTP-Impb inh 23*.
NC(=O)c1cc2ccc(O)cc2oc1=NCc1ccccc1 was read as Runt-SMMHC FRET 83*, CaV13 ICDI inh 33*, Hck Nef HTS 104*, Runt-CBFb FRET 5 and RanGTP-Impb inh 181*.
`COc1ccc(C=Nc2cccnc2N)cc1` gave RanGTP-Impb inh 25*.
`COC(=O)c1c(C(=O)OC)c(-c2ccccc2)n2c1CS(=O)(=O)C2` gave Runt-SMMHC FRET -1, CaV13 ICDI inh -5, Hck Nef HTS -2, Runt-CBFb FRET 1 and RanGTP-Impb inh 22*.
Cc1cccc(-c2csc(NC(=O)c3cnccn3)c2C(=O)OC(C)C)c1 was read as Runt-SMMHC FRET -4, CaV13 ICDI inh -4, Hck Nef HTS 3, Runt-CBFb FRET -2 and RanGTP-Impb inh 0.
Screening CCN(CC)c1ccc2cc(C(N)=O)c(=O)oc2c1 returned Runt-SMMHC FRET 95*, CaV13 ICDI inh 33*, Hck Nef HTS 123*, Runt-CBFb FRET 4 and RanGTP-Impb inh 153*.
For CCOC(=O)c1c(/N=C/c2cccc([N+](=O)[O-])c2O)sc2c1CCC2 the results were Runt-SMMHC FRET -1, CaV13 ICDI inh -11, Hck Nef HTS 5, Runt-CBFb FRET 12 and RanGTP-Impb inh 1.
`O=C(N/N=C/c1cc(Br)c(Br)o1)c1cc2ccccc2o1` gave CaV13 ICDI inh -6 and RanGTP-Impb inh -2.
Cc1ccc(S(=O)(=O)c2cc3c(=O)n4cccc(C)c4nc3n(Cc3ccco3)c2=N)cc1C was read as Runt-SMMHC FRET 65* and Runt-CBFb FRET 48.
Screening NS(=O)(=O)c1ccc(CCNC(=O)CCCn2ncn3c(cc4occc43)c2=O)cc1 returned CaV13 ICDI inh -5 and RanGTP-Impb inh -2.
`CC(C)[C@H](NC(=O)c1ccccc1)C(=O)OCC(=O)N1CC(=O)Nc2ccccc21` gave Runt-SMMHC FRET 3, CaV13 ICDI inh -5, Hck Nef HTS 6, Runt-CBFb FRET 2 and RanGTP-Impb inh -2.
Screening Clc1ccc2nc(N3CCNCC3)nc(-c3ccccc3)c2c1 returned Runt-SMMHC FRET 89*, CaV13 ICDI inh -5, Hck Nef HTS 7, Runt-CBFb FRET 39 and RanGTP-Impb inh 4.
For CCn1nc(NC(=O)c2ccccc2)c2cc3cccc(C)c3nc21 the results were Runt-SMMHC FRET 86*, CaV13 ICDI inh -2, Hck Nef HTS 41, Runt-CBFb FRET 62* and RanGTP-Impb inh 69*.
Cc1ccc(OCc2ccc(C(=O)O)o2)cc1C was read as CaV13 ICDI inh -2 and RanGTP-Impb inh 1.
COCCCn1c(SC(C)C(=O)NC2CC2)nc2ccccc2c1=O (stereo unspecified) was read as CaV13 ICDI inh -9 and RanGTP-Impb inh 4.
